Results gathered from unrelated publications.
Compare with care: the assays were run in different laboratories.
Target: Serine/threonine-protein kinase 38 (STK38, Homo sapiens, UniProt Q15208)

SMILES | test | system | conditions | endpoint | result
Cn1c2c(Cl)c(Cl)ccc2c2cn[nH]c(=O)c21 | thermal stability, DSF |  | 10 µM | ΔTm | 0 °C
O=C1NC(=O)c2cc(Nc3ccc(F)cc3)c(Nc3ccc(F)cc3)cc21 | cell-free assay |  | 0.5 µM | remaining signal | 85.5%
CCN1CCN(Cc2ccc(NC(=O)c3ccc(C)c(Oc4ccnc5[nH]ccc45)c3)cc2C(F)(F)F)CC1 | target engagement in cells, inhibitor, chemoproteomics | A-375 | 5 µM | inhibition | -0.846%
C[S+]([O-])c1ccc(-c2nc(-c3ccncc3)c(-c3ccc(F)cc3)[nH]2)cc1 (stereo not shown) | cell-free assay |  | 0.5 µM | remaining signal | 105%
Nc1ncnc2occ(-c3ccc(NC(=O)Nc4cc(C(F)(F)F)ccc4F)cc3)c12 | cell-free assay, inhibitor |  | 20 µM | remaining signal | 31%
Cn1c2c(c3ccc(Cl)c(Cl)c31)C(C#N)C1(CCNCC1)NC2=O (racemic) | thermal stability, DSF |  | 10 µM | ΔTm | 0.4 °C
O=C(Nc1cnc(Oc2ccc(F)cc2)nc1)N1CCc2ncccc2[C@@H]1c1ccc(F)cc1 | cell-free assay, competition with immobilised ligand |  | 1 µM | remaining binding | 91%
O=C(Nc1cnn(-c2csc(C(=O)NC3COC3)c2)c1)Nc1c(F)cccc1Cl | enzyme activity, inhibitor |  | 5 µM | remaining activity | 95.5%
CC1(C)NC(=O)c2[nH]c3c(Cl)c(Cl)ccc3c2C1C#N (stereo not shown) | thermal stability, DSF |  | 10 µM | ΔTm | -0.1 °C
Cc1ccc(C(=O)Nc2ccc(CN3CCN(C)CC3)c(C(F)(F)F)c2)cc1C#Cc1cnc2cccnn12 | enzyme activity, inhibitor |  | 23.5 nM | remaining activity | 78%
Cc1cc(NC(=O)c2cccc(S(F)(F)(F)(F)F)c2)cc(-n2ccn3nc(-c4cccnc4)cc23)c1 | cell-free assay, competition with immobilised ligand |  | 1 µM | remaining binding | 92.3%
Cn1c2c(Cl)c(Cl)ccc2c2cc(N)[nH]c(=O)c21 | thermal stability, DSF |  | 10 µM | ΔTm | -0.2 °C
CC(C)(O)[C@H]1CC[C@H](Nc2ccc3ncc(-c4cccc(C(F)(F)F)c4)n3n2)CC1 | enzyme activity, inhibitor |  | 1 µM | remaining activity | 96.7%
CCCOc1ccc([C@@H]2[C@@H](C(=O)O)[C@H](c3ccc4c(c3)OCO4)CN2CC(=O)Nc2c(CC)cccc2CC)cc1 | cell-free assay, competition with immobilised ligand |  | 1 µM | remaining binding | 83%
Cn1c2c(Cl)c(Cl)ccc2c2cc[nH]c(=O)c21 | thermal stability, DSF |  | 10 µM | ΔTm | 0 °C
NS(=O)(=O)c1cc(NC(=O)C2(c3ccccc3Cl)CC2)ccc1Oc1cccc(Cl)c1 | cell-free assay, competition with immobilised ligand |  | 1 µM | remaining binding | 81%
CC/C(=N\NC(=O)NCc1cccc(O)c1)c1ccc(O)c(C)c1O | enzyme activity, inhibitor |  | 0.1 µM | inhibition | 18.8%
CCC1(CC)NC(=O)c2c(c3ccc(Cl)c(Cl)c3n2C)C1C#N (stereo not shown) | thermal stability, DSF |  | 10 µM | ΔTm | 1.1 °C
C[C@H](c1ccnc(Nc2nc3ccc(-c4cc(N(C)C)ncn4)cc3[nH]2)c1)N1CCN(C(=O)CC(F)(F)F)CC1 | cell-free assay, competition with immobilised ligand |  | 0.1 µM | remaining binding | 100%
